# Reference: ChEMBL document CHEMBL5625176, “Immunosuppressive effects of new thiophene-based KV1.3 inhibitors” (Eur J Med Chem, 2023)
# The source made the active and inactive calls. The rule behind the calls is not given here.
# Columns and labels:
# [1] = target: T1, Potassium voltage-gated channel subfamily A member 3 (Homo sapiens, UniProt P22001); assay: Inhibition of human Kv1.3 expressed in Xenopus laevis Oocyte cells at 10 uM by manual patch clamp method relative to control; format: cell-based
# T1 sequence (P22001 whole entry): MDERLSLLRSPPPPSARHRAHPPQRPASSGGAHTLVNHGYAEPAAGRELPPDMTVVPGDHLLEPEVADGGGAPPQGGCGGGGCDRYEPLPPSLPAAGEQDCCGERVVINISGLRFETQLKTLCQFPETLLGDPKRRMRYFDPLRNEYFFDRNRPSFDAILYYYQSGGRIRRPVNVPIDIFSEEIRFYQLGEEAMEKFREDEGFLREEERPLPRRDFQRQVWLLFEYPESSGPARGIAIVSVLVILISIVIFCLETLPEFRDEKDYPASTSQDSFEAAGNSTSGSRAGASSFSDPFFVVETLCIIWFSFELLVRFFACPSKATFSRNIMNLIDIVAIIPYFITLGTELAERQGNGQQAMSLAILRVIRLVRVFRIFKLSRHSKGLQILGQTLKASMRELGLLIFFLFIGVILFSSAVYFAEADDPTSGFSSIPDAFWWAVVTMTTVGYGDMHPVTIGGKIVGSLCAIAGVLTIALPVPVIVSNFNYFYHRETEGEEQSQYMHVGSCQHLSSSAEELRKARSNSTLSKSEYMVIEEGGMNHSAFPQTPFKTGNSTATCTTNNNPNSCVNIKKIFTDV
# Method in brief: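 Human Kv1.3 cRNA injected into defolliculated Xenopus oocytes. Two-electrode voltage clamp 1–4 days later at 18–22 °C in ND96 (pH 7.5). Currents evoked by 1 s depolarizations, with inhibition read at the 0 mV step. Compounds from DMSO stock at ≤0.5% DMSO, either single 10 μM or rising concentrations fitted with the Hill equation for IC50.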
# [2] = target: T1, Potassium voltage-gated channel subfamily A member 3; assay: Inhibition of Kv1.3 (unknown origin) expressed in human PBMC derived PHA-activated T-lymphocyte cells assessed as reduction in total outward potassium current at 5 uM by patch clamp electrophysiology method; format: cell-based
# Method in brief: (§1)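 Whole-cell recording on PBMC stimulated 5 days with PHA-L (240 ng/mL); about 90% of cells CD3⁺. Large cells chosen; cells with currents ≤500–600 pA discarded. Bath in mM: 130 NaCl, 5 KCl, 2 CaCl₂, 2 MgCl₂, 10 HEPES, 5 glucose, pH 7.4; pipette KF-based with 11 EGTA, pH 7.2. Leak-subtracted two-step outward K⁺ current. Single concentration 5 μM, or 0.05 nM–50 μM for curves; peak normalized to control.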
# [3] = target: T1, Potassium voltage-gated channel subfamily A member 3; assay: Inhibition of Kv1.3 in human T-lymphocyte by electrophysiology recordings; format: cell-based; method in brief: as §1
# [4] = target: T1, Potassium voltage-gated channel subfamily A member 3; assay: Inhibition of Kv1.3 (unknown origin) expressed in CHO cells incubated for 10 mins by 86Rb+ efflux assay; format: cell-based
# [5] = tested on: T-cell; assay: Inhibition of anti-CD3 stimulated human T cell proliferation incubated for 15 to 30 mins in presence of IL-2 by 3H-thymidine uptake assay; format: functional, cell-based
# [6] = target: T1, Potassium voltage-gated channel subfamily A member 3; assay: Inhibition of Kv1.3 (unknown origin) expressed in PBMC derived PHA-activated T-lymphocyte cells incubated for 5 days by manual patch clamp method; format: cell-based; method in brief: as §1
# [7] = target: T1, Potassium voltage-gated channel subfamily A member 3; assay: Inhibition of human Kv1.3 expressed in mouse LTK- cells by manual patch clamp electrophysiological recording; format: cell-based
# Method in brief: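 Mouse Ltk⁻ fibroblasts in DMEM/10% horse serum transiently transfected with hKv1.3 plasmid plus eGFP marker, and recorded 24 h later. Whole-cell patch clamp at 20–23 °C. Compounds diluted from DMSO stocks with final DMSO ≤0.1%, with 0.1% DMSO as vehicle control. Normalized current plotted against concentration and fitted with the Hill equation for IC50; mean ± SEM, n = cells.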
# [8] = target: hERG (KCNH2) (Homo sapiens, UniProt Q12809); assay: Inhibition of hERG overexpressed in HEK293 cells at 5 uM relative to control; format: toxicity, cell-based; conditions: HEK293 cells overexpressing hERG
# Sequence of hERG (KCNH2) (Q12809 whole entry): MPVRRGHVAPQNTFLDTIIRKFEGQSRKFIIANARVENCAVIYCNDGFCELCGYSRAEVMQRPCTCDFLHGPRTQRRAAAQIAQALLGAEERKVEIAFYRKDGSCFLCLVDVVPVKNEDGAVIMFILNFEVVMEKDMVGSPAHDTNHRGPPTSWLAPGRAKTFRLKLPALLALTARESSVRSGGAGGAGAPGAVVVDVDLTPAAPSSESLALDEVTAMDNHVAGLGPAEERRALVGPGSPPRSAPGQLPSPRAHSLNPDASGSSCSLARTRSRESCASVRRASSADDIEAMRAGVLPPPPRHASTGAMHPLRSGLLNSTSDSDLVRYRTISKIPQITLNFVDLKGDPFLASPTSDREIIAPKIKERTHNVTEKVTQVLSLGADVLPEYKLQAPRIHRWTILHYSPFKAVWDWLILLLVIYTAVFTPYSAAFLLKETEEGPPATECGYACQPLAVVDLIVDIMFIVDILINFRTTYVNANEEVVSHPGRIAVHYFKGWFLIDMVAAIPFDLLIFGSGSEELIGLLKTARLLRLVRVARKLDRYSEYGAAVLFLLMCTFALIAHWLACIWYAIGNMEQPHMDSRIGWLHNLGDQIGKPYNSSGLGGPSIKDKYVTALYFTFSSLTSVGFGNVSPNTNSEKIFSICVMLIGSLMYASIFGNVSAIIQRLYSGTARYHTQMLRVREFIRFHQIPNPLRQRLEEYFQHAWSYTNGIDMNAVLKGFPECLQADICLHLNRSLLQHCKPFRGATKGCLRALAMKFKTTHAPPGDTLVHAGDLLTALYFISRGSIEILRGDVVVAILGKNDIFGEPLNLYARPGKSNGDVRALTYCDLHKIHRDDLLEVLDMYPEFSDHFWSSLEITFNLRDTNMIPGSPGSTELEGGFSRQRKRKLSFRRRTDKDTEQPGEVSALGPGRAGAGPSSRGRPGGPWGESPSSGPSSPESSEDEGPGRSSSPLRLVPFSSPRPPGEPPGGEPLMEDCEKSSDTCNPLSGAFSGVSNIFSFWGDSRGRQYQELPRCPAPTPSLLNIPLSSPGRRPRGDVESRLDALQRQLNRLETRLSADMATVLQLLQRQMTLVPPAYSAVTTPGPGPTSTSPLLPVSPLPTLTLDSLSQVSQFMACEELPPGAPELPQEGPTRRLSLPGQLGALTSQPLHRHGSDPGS
# [9] = Aqueous solubility of compound; format: physicochemical; conditions: buffer
# Method in brief: (§2)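 Supernatant diluted 1:2 or 1:10 in 0.1% TFA/MeCN 1:1 and quantified by reversed-phase UPLC at 290 nm against a 7-point calibration (1–100 μM). Mean of two independent experiments, in μM.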
# [10] = Thermodynamic solubility of the compound at pH 7.4 incubated for 24 hrs under shaking condition by HPLC analysis; format: physicochemical; conditions: buffer, read-out: Therm_solubility; method in brief: as §2
# [11] = tested on: T-cell; assay: Induction of cell cycle arrest at G0/G1 phase in human PBMC derived PHA-activated T-lymphocytes assessed as reduction S phase cells at 30 uM measured after 5 days by flow cytometric analysis; format: functional, cell-based; conditions: time 5.0 day
# Method in brief: (§3)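 PHA-activated PBMC exposed to compounds (30 μM) for 5 days in RPMI/10% heat-inactivated calf serum/2 mM L-glutamine, scraped off and incubated 1 h at 4 °C in the dark. Cell cycle read by flow cytometry and scored as G0/G1 versus cycling (S+G2/M) percentage. Mean ± SD of 3 experiments; unpaired t-test against untreated cells.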
# [12] = tested on: T-cell; assay: Induction of cell cycle arrest at G0/G1 phase in human PBMC derived PHA-activated T-lymphocytes assessed as reduction G2/M phase cells at 30 uM measured after 5 days by flow cytometric analysis; format: functional, cell-based; conditions: time 5.0 day; method in brief: as §3
# [13] = tested on: T-cell line; assay: Cytotoxicity against human PBMC derived PHA-activated T-lymphocytes assessed as effect on cell viability by trypan blue staining based analysis; format: toxicity; conditions: 30 µM
# Method in brief: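 PBMC purified by Ficoll gradient with red-cell lysis, seeded at 1.5 × 10⁶ cells/mL in RPMI with 10% heat-inactivated serum and 2 mM L-glutamine. Activated with PHA-L 240 ng/mL alongside compounds at 30 μM. Viability of treated versus untreated cells judged by trypan blue staining.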
# [14] = tested on: T-cell; assay: Inhibition of human PBMC derived PHA-activated T-lymphocytes activation assessed as inhibition of colony formation by measuring reduction in colony forming units at 30 uM incubated for 5 days by bright-field microscopic analysis; format: functional, cell-based; conditions: time 5.0 day
# Method in brief: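 PBMC at 1.5 × 10⁶ cells/mL treated with compounds (30 μM) together with PHA-L (240 ng/mL) for 5 days in RPMI with 10% heat-inactivated bovine calf serum and 2 mM L-glutamine. After medium removal, wells imaged by bright-field microscopy at 2× and colonies (CFU) counted. Mean ± SD of 3 experiments.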
# [15] = target: T1, Potassium voltage-gated channel subfamily A member 3; assay: Inhibition of Kv1.3 in human PBMC derived PHA-activated T-lymphocytes assessed as reduction in intracellular calcium level at 5 uM incubated for 2 hrs by Fluo-4 Ca2+ based flow cytometric analysis; format: cell-based; conditions: T-lymphocyte
# Method in brief: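 PBMC activated 5 days with PHA, then given compounds at 5 μM for 2 h. Scraped and loaded with Fluo-4 (2 μM) plus anti-CD3-APC at 37 °C for 1 h, washed, and held 30 min at 37 °C with compound (5 μM) before flow cytometry. Fluo-4 MFI of the CD3⁺ gate, 3 replicates, normalized to untreated control; n = 4.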
# [16] = tested on: T-cell line; assay: Cytotoxicity against human PBMC derived PHA-activated T-lymphocytes assessed as effect on total cell number at 30 uM incubated for 5 days by bright-field microscopic analysis; format: toxicity, cell-based; conditions: 120 h, time 5 day
# Method in brief: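 Ficoll-purified PBMC at 1.5 × 10⁶ cells/mL in RPMI/10% heat-inactivated serum/2 mM L-glutamine, stimulated with PHA-L 240 ng/mL and exposed to compounds (30 μM) for 5 days. Cells then counted to give total cell number.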
# [17] = Aqueous solubility of compound in DMEM; format: physicochemical
# [18] = target: T1, Potassium voltage-gated channel subfamily A member 3; assay: Inhibition of human Kv1.3 expressed in PHA-activated T-lymphocyte cells assessed as outward current at 1 uM incubated for 1 min by patch clamp electrophysiology method (reference value: 769.2 +/- 199.2 pA); format: cell-based
# Method in brief: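 Human PBMCs isolated by Ficoll gradient with red-cell lysis, seeded at 1.5 × 10⁶ cells/mL in RPMI with 10% heat-inactivated serum and 2 mM L-glutamine, then stimulated 5 days with PHA-L 240 ng/mL. Whole-cell patch clamp used a bath of (mM) 130 NaCl, 5 KCl, 10 HEPES, pH 7.4 and a pipette of 140 KF, 11 EGTA, pH 7.2. Large cells were selected, and cells with currents ≤500–600 pA were discarded. Outward current was leak-subtracted and compared to control by paired t-test.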
# [19] = target: T1, Potassium voltage-gated channel subfamily A member 3; assay: Inhibition of Kv1.3 (unknown origin) expressed in Xenopus laevis Oocyte cell membrane by Electrophysiology recording; format: cell membranes
Structure (SMILES),inhibition [1] [%],inhibition [2],other results
CNC(=O)O[C@H]1CC[C@](CNC(=O)c2ccccc2OC)(c2ccsc2)CC1,79.6,Active,
COc1ccccc1C(=O)NCC1(c2ccccc2)CCC(=O)CC1,87.5,Active,IC50 [3]: 310 nM; IC50 [4]: 260 nM; IC50 [5]: 1000 nM
C=CCNC(=O)O[C@H]1CC[C@@](CNC(=O)c2ccccc2OC)(c2ccsc2)CC1,36.2,Active,IC50 [6]: 37.2 nM
COc1ccccc1C(=O)NC[C@]1(c2cccs2)CC[C@@H](O)CC1,38.5,Active,
O=C(NC[C@]1(c2cccs2)CC[C@H](O)CC1)c1ccoc1,65.7,Active,
COc1ccccc1C(=O)NC[C@]1(c2ccsc2)CC[C@@H](O)CC1,78.5,Active,
COc1ccc(F)cc1C(=O)NC[C@]1(c2cccs2)CC[C@@H](O)CC1,54.9,Active,
CNC(=O)O[C@H]1CC[C@@](CNC(=O)c2ccccc2OC)(c2ccsc2)CC1,93,Active,IC50 [7]: 170 nM; inhibition at 5 µM [8]: 19%
O=C1CCC(CNC(=O)c2ccoc2)(c2cccs2)CC1,55.3,Active,
O=C(NC[C@]1(c2cccs2)CC[C@@H](O)CC1)c1ccoc1,0,Active,inhibition at 5 µM [8]: 21%
CCCNC(=O)O[C@H]1CC[C@](CNC(=O)c2ccccc2OC)(c2ccsc2)CC1,25.5,Active,
COc1ccccc1C(=O)NC[C@]1(c2cccs2)CC[C@H](O)CC1,90.9,Active,IC50 [7]: 250 nM
O=c1ccc2c(OCCCCOc3ccccc3)c3ccoc3cc2o1,,,solubility [9]: < 1000 µg/mL
COc1ccccc1C(=O)NC[C@]1(c2ccsc2)CC[C@H](O)CC1,97.6,Active,solubility thermodynamic at 24 h [10]: 72 µM; Activity [11]: Active; Activity [12]: Active; Activity [13]: Non-Toxic; IC50 [7]: 450 nM; inhibition [14]: Active; inhibition at 5 µM [8]: 15%; IC50 [6]: 56.8 nM; inhibition [15]: inactive; Activity [16]: Non-Toxic
COc1cc(C)ccc1C(=O)NCC1(c2cccs2)CCC(=O)CC1,85.6,Active,
COc1ccc(F)cc1C(=O)NC[C@]1(c2cccs2)CC[C@H](O)CC1,66.4,Active,

Structure (SMILES),inhibition [1] [%],inhibition [2],other results
COc1ccccc1C(=O)NCC1(c2cccs2)CCC(=O)CC1,95.1,Active,solubility thermodynamic at 24 h [10]: 210 µM; IC50 [7]: 1130 nM
CNC(=O)O[C@H]1CC[C@](CNC(=O)c2ccccc2OC)(c2cccs2)CC1,94.7,Active,IC50 [7]: 180 nM
COCCCNC(=O)O[C@H]1CC[C@](CNC(=O)c2ccccc2OC)(c2ccsc2)CC1,94.5,Active,IC50 [7]: 670 nM
O=c1ccc2c(OCCCCOc3ccc(O)cc3)c3ccoc3cc2o1,,,solubility [17]: 0.6 µM
COc1ccc(F)cc1C(=O)NCC1(c2cccs2)CCC(=O)CC1,39.1,Active,
CCCNC(=O)O[C@H]1CC[C@@](CNC(=O)c2ccccc2OC)(c2ccccc2)CC1,87.3,Active,IC50 [5]: 340 nM
CCCNC(=O)O[C@H]1CC[C@](CNC(=O)c2ccccc2OC)(c2ccccc2)CC1,40.5,Active,
CNC(=O)O[C@H]1CC[C@@](CNC(=O)c2ccccc2OC)(c2cccs2)CC1,93.8,Active,IC50 [7]: 470 nM
COc1ccccc1C(=O)NC[C@]1(c2ccsc2)CC[C@@H](N)CC1,0.65,Active,
Clc1ccccc1C(c1ccccc1)(c1ccccc1)n1cccn1,,,Activity [18]: 173 pA
COc1ccccc1C(=O)NC[C@]1(c2ccsc2)CC[C@H](N)CC1,6.46,Active,
COc1ccc(C)cc1C(=O)NCC1(c2cccs2)CCC(=O)CC1,23.3,Active,
COc1ccccc1C(=O)NCC1(c2ccsc2)CCC(=O)CC1,97,Active,solubility thermodynamic at 24 h [10]: 400 µM; IC50 [7]: 800 nM
COc1ccccc1C(=O)NCC1(c2ccsc2)CCCC1,,,IC50 [19]: 17.4 µM
COCCCNC(=O)O[C@H]1CC[C@](CNC(=O)c2ccccc2OC)(c2cccs2)CC1,91.6,Active,IC50 [7]: 850 nM
